Experimental findings from ChEMBL document CHEMBL1926621, “New potent 5-HT(2A) receptor ligands containing an N'-cyanopicolinamidine nucleus: Synthesis and in vitro pharmacological evaluation” (Eur J Med Chem, 2012) are described below.

Broadly, the Ki is a dissociation constant, usually derived from enzyme kinetics or from competition with a known ligand. Lower therefore signals tighter binding. What is called inhibition is the relative decrease from the control value, in per cent. A lower inhibition goes with a response near the control.

In assay [1] the target is T1, Adrenergic receptor alpha-2 (Rattus norvegicus, UniProt P22086+P19328+P22909).
T1 sequence (P22086 whole entry): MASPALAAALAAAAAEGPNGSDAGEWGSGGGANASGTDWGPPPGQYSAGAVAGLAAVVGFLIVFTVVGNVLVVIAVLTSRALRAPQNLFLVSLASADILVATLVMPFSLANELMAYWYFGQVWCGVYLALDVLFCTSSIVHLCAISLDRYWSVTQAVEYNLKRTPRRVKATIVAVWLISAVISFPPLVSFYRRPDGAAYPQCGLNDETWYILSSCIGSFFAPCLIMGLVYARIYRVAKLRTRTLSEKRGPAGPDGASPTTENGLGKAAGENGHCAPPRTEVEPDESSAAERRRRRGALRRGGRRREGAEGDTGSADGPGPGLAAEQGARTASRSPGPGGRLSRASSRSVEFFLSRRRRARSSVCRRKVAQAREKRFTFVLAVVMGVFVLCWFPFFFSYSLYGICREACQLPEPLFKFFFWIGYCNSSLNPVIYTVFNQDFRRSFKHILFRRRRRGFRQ
T1 sequence (P19328 whole entry): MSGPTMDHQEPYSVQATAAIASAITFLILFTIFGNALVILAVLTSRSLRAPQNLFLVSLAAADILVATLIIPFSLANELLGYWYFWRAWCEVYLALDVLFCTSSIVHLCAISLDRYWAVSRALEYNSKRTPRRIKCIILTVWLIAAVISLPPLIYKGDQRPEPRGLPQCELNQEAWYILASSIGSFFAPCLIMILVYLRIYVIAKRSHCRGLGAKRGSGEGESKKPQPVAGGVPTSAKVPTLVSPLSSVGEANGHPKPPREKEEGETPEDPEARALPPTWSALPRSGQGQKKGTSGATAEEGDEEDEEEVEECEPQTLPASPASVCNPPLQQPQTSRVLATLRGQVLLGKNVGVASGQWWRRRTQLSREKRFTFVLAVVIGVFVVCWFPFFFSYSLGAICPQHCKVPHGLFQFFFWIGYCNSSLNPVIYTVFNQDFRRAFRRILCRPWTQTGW
T1 sequence (P22909 whole entry): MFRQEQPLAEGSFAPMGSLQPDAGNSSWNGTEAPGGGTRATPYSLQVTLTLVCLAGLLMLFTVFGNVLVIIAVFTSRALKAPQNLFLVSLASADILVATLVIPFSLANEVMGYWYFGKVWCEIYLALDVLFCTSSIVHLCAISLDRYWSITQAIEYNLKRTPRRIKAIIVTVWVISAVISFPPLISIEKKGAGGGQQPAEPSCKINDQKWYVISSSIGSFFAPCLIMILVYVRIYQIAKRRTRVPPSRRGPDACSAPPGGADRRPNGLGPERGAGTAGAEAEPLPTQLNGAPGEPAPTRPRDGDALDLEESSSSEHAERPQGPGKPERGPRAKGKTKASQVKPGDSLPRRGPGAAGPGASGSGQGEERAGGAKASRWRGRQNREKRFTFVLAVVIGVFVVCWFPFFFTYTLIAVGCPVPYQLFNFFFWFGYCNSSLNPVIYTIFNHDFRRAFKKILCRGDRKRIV
Briefly: Displacement of [3H]yohimbine from rat brain cortex adrenergic alpha2 receptor after 30 mins by liquid scintillation counting. A digest of the protocol: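 Cortex homogenized in 5 mM Tris-HCl, 5 mM EDTA pH 7.3, spun three times at 50,000 g, resuspended in 50 mM Tris-HCl, 0.5 mM EDTA pH 7.5. [3H]yohimbine 1 nM final, 10 mg fresh tissue, 30 min at 25 °C. Phentolamine defined nonspecific binding. Ki by Cheng-Prusoff.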
Background: In a radioligand displacement assay an active substance lowers the binding of a labelled ligand.

Assay [2] deals with 5-hydroxytryptamine receptor 2A (Rattus norvegicus) (UniProt P14842). The assay is described as follows: Displacement of [3H]ketanserin from Sprague-Dawley rat brain cortex serotonin 5-HT2A receptor at 0.00001 uM after 15 mins by liquid scintillation counting.
Sequence of 5-hydroxytryptamine receptor 2A (Rattus norvegicus) (P14842 whole entry): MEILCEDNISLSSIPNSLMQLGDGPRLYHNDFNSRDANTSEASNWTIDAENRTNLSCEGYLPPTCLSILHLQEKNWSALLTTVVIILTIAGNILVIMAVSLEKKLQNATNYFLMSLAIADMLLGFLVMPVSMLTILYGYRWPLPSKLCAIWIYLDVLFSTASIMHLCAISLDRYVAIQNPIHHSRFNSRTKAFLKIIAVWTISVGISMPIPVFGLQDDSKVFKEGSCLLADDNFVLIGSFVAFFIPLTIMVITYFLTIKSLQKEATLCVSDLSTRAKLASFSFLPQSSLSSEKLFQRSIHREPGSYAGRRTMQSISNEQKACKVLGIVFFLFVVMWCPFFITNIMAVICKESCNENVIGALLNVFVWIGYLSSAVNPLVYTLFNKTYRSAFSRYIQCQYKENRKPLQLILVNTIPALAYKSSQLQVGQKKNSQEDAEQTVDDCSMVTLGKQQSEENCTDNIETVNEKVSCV
For assay [3] the target is unchanged. The assay is described as follows: Displacement of [3H]ketanserin from Sprague-Dawley rat brain cortex serotonin 5-HT2A receptor at 0.0000001 uM after 15 mins by liquid scintillation counting.

`COc1ccccc1N1CCN(CCCN/C(=N\C#N)c2ccccn2)CC1`: the Ki in assay [1] is listed as 245 nM. Also, the inhibition in assay [2] was found to be 65.9%; in assay [3], 21.9%. In the case of `N#C/N=C(\NCCCN1CCN(c2ccccn2)CC1)c1ccccn1`, the Ki in assay [1] is listed as > 10000 nM. For the compound `N#C/N=C(\NCCCN1CCN(c2ncccn2)CC1)c1ccccn1`, the inhibition in assay [2] was 44.3%; in assay [3], 24.2%. Regarding `N#C/N=C(\NCCCN1CCN(c2cccc(C(F)(F)F)c2)CC1)c1ccccn1`, the Ki in assay [1] is on record as > 10000 nM. Further, the inhibition stood at 62.8% in assay [2] and 34.9% in assay [3].

In assay [1], `Cc1cccc(N2CCN(CCCN/C(=N\C#N)c3ccccn3)CC2)c1C` displayed a Ki of 318 nM. This lies in the sub-micromolar range. In assay [1], `CCOc1ccccc1N1CCN(CCCN/C(=N\C#N)c2ccccn2)CC1` displayed a Ki of 571 nM.
